Assay results pooled from the literature.
Compare with care: the assays were run in different laboratories.

`CCOC(=O)[C@@]12C[C@@H]1[C@@H](n1ccc3c(NC)nc(C#Cc4ccc(Cl)s4)nc31)[C@H](O)[C@@H]2O` gave a half-life of 1.55 h (male Sprague-Dawley rat, plasma; oral, 3 mg/kg).
`COc1nc(-c2cc(C)c(N[C@@H](C)c3cc(F)cc(F)c3)nn2)ccc1-n1cnc(C)c1` gave a half-life of 2.2 h (male Sprague-Dawley rat, plasma; oral, 5 mg/kg, single dose).
`Cc1cnc(N2CC3(CCOCC3)C2)c(C(=O)Nc2ccc(C(=O)N3CCc4cc(C(=O)Nc5c(C)cccc5F)sc4-c4ccccc43)cc2)c1` gave a half-life of ~2.3 h (rat, plasma; intravenous, 0.1 mg/kg, single dose).
`CCc1cc(C(=O)NC)c2nccc(N3CCc4c(cc(Cn5ccnc5)cc4-c4cn(C)nc4C(F)(F)F)C3=O)c2c1` gave a half-life of 3.8 h (male Sprague-Dawley rat, plasma; oral, 50 mg/kg, single dose).
`C[C@H](Nc1ncnc2[nH]cnc12)c1cc2cccc(Cl)c2c(=O)n1-c1ccccc1` gave a half-life of 0.82 h (male Wistar rat, plasma; oral, 25 mg/kg, single dose).
`COCCOC(=O)C1=C(C)NC(C)=C(C(=O)OC(C)C)C1c1cccc([N+](=O)[O-])c1` (stereo not shown) gave a half-life of 7.5 h (male Sprague-Dawley rat, plasma; oral, 12 mg/kg).
`CCc1cc(OC)c2nccc(N3CCc4c(cc(Cn5ccnc5)cc4-c4cn(C)nc4C(F)(F)F)C3=O)c2c1` gave a half-life of 1.3 h (male Sprague-Dawley rat, plasma; oral, 50 mg/kg).
For `COc1ccc2c(Cc3ccccc3F)c3n(c(=O)c2c1OC)CCc1cc2c(cc1-3)OCO2`, the half-life was 17.8 h (rat, plasma; oral, 5 mg/kg).
`CC[C@H](C)[C@H](NC(=O)[C@H](Cc1ccccc1)NC(=O)[C@H](CCC(=O)O)NC(=O)[C@H](CCCNC(=N)N)NC(=O)[C@H](C)NC(=O)[C@H](C)NC(=O)[C@H](CCC(N)=O)NC(=O)[C@H](CCC(=O)O)NC(=O)[C@H](CCC(=O)O)NC(=O)[C@H](CC(C)C)NC(=O)[C@H](Cc1ccc(O)cc1)NC(=O)[C@H](CO)NC(=O)[C@H](CO)NC(=O)[C@@H](NC(=O)[C@H](CC(=O)O)NC(=O)[C@H](CO)NC(=O)[C@@H](NC(=O)[C@H](Cc1ccccc1)NC(=O)[C@@H](NC(=O)CNC(=O)[C@H](CCC(=O)O)NC(=O)[C@H](C)NC(=O)CCc1c[nH]cn1)[C@@H](C)O)[C@@H](C)O)C(C)C)C(=O)N[C@@H](C)C(=O)N[C@@H](Cc1c[nH]c2ccccc12)C(=O)N[C@@H](CC(C)C)C(=O)N[C@H](C(=O)N[C@@H](CCCNC(=N)N)C(=O)NCC(=O)N[C@@H](CCCNC(=N)N)C(=O)N[C@@H](CCCCNC(=O)COCCOCCNC(=O)COCCOCCNC(=O)CC[C@H](NC(=O)CCCCCCCCCCCCCCCCC(=O)O)C(=O)O)C(=O)O)C(C)C` gave a half-life of 13 h (rat, plasma; subcutaneous, 20 nmol/kg).
For `O=C(Nc1ccc(C(F)(F)F)cc1F)N1CCC(Cc2cccc(Oc3ccc(C(F)(F)F)cn3)c2)CC1`, the half-life was 5.8 h (male Sprague-Dawley rat, blood; oral, 1 mg/kg).
With `Oc1c(Br)cc(Cl)c2cccnc12` the half-life was 5.6 h (Sprague-Dawley rat, plasma; subcutaneous, 10 mg/kg).
For `O=C(O)/C=C/c1ccc(O)c(O)c1`, the half-life was 0.33 h (HPLC; Wistar rat, plasma; oral).
The half-life of `COc1ccc2c(=O)n(C)c(-c3ccccc3)nc2c1` is reported as 0.83 h (male Sprague-Dawley rat, plasma; intravenous, 2 mg/kg).
For `Oc1c(-n2ccnn2)cnn1-c1cc(N2CCOCC2)ncn1`, the half-life was 3 h (male rat, plasma; oral, 5 mg/kg).
`COc1cc2c3c(n(CCCN4CCOCC4)c(=O)c2cc1OC)-c1cc2c(cc1C3=O)OCO2` has a half-life of 4.6 h (female Fischer 344 rat, plasma; intravenous, 24 mg/m², single dose).
`N#Cc1[nH]nnc1-c1cccc(-c2cc(F)cc(C(F)(F)F)c2)c1` gave a half-life of 2.6 h (male Sprague-Dawley rat, plasma; oral, 10 mg/kg).
For `COc1ccc2c(Cc3ccccc3F)c3[n+](cc2c1OC)CCc1cc2c(cc1-3)OCO2.[Br-]`, the half-life was 1.61 h (rat, plasma; intravenous, 5 mg/kg).
For `CCc1nc(C(N)=O)c(Nc2ccc(N3CCC(N4CCN(C)CC4)CC3)c(OC)c2)nc1NC1CCOCC1`, the half-life was 14.3 h (male Sprague-Dawley rat, plasma; oral, 10 mg/kg).
With `COc1ccc(C(C)=O)c(O)c1` the half-life was 3.37 h (male Sprague-Dawley rat, plasma; oral, 100 mg/kg).
The half-life of `Cc1noc(-c2cc3cc(-c4nc(C(=O)NCc5ccncc5)[nH]c4C)ccc3[nH]2)n1` is reported as 1.8 h (Sprague-Dawley rat, plasma; intravenous, 1 mg/kg).
The half-life of `N#Cc1ccc(Nc2nc(N)cc(Oc3c(F)cc(-c4ccc(C#N)cc4)cc3F)n2)cc1` is reported as 1.25 h (Sprague-Dawley rat, plasma; intravenous, 1 mg/kg).
`N#Cc1[nH]nnc1-c1cc(Cl)cc(/C=C/c2cccc(C(F)(F)F)c2)c1` has a half-life of 2.9 h (male Sprague-Dawley rat, plasma; oral, 10 mg/kg).
`O=C(Nc1cc(F)c(F)c(F)c1)c1ccc(F)c(S(=O)(=O)NCc2cccc(B(O)O)c2)c1` has a half-life of 1.08 h (male Sprague-Dawley rat, plasma; oral, 20 mg/kg).
For `CNCc1cc(-c2ccccc2F)n(S(=O)(=O)c2cccnc2)c1`, the half-life was 1.29 h (Sprague-Dawley rat, plasma; oral, 10 mg/kg).
`Cc1c(-c2ccccc2)cccc1N1C(=O)c2cc(CN[C@H](C(=O)O)C(C)O)c(OCc3cccc(C#N)c3)cc2C1=O` (stereo partly shown) gave a half-life of 6.44 h (Sprague-Dawley rat, plasma; intravenous, 5 mg/kg).
